Source: ChEMBL document CHEMBL1221229, “Phloroglucinol glycosides from the fresh fruits of Eucalyptus maideni” (J Nat Prod, 2010)
Calls of active or inactive are those of the source. The calls are words filed in the database; no cut-off is given here.

Columns and labels:
Human alphaherpesvirus 1 = test: Antiviral activity against HSV1 infected african green monkey Vero cells assessed as reduction of plaque formation after 3 days by using crystal violet stain; assay type: functional, organism-based
Procedure, shortened: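 Vero cells in 24-well plates, grown 24 h, then infected with 30 PFU HSV-1 alongside serial sample dilutions in DMEM with 2% FBS (pH 7.2, NaHCO3/Hepes). The wells were overlaid with 1% methylcellulose medium and incubated 3 days. Monolayers were formalin-fixed and crystal violet-stained, and plaques counted by microscope. The 100% plaque-reducing concentration was read from graphic plots. Aciclovir was the positive control.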

[1] = Cytotoxicity against african green monkey Vero cells after 3 days by MTT assay; assay type: cell-based; conditions: chlorocebus sabaeus, read-out: MNCC
Procedure, shortened: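 Confluent Vero monolayers in 96-well plates were exposed in triplicate to serial sample dilutions in DMEM with 2% FBS (pH 7.2) for 3 days. MTT (5 mg/mL in PBS) was added for 4 h, and formazan was dissolved in DMSO with OD read at 540/630 nm. The value is the maximal concentration without cytotoxic effect relative to medium control.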

Row | SMILES | TIC (Human alphaherpesvirus 1) | MNTC at 72 h [1] | inhibition (Human alphaherpesvirus 1)
1 | O=c1c(O)c(-c2ccc(O)c(O)c2)oc2cc(O)cc(O)c12 [QUERCETIN] | 0.33 mM | < 20 µM | 
2 | O=c1cc(-c2cc(O)c(O)c(O)c2)oc2cc(O)cc(O)c12 [TRICETIN] |  | 40 µM | inactive
3 | O=c1c(O)c(-c2cc(O)c(O)c(O)c2)oc2cc(O)cc(O)c12 [MYRICETIN] | 0.31 mM | 310 µM | 
4 | O=C(O)c1cc(O)c(O)c(O)c1 [GALLIC ACID] |  | 590 µM | inactive
5 | O=c1cc(-c2ccc(O)c(O[C@@H]3O[C@H](CO)[C@@H](O)[C@H](O)[C@H]3O)c2)oc2cc(O)cc(O)c12 |  | 450 µM | inactive
6 | CC(C)(O)[C@H]1CC=C(C(=O)OC[C@H]2O[C@@H](Oc3cc(C(=O)O)cc(O)c3O)[C@H](O)[C@@H](O)[C@@H]2O)CC1 |  |  | inactive
7 | O=c1cc(-c2ccc(O)c(O)c2)oc2cc(O)cc(O)c12 [LUTEOLIN] |  | 700 µM | inactive
8 | COc1c(O)cc2c(=O)oc3c(O[C@@H]4O[C@@H](C)[C@H](O)[C@@H](O)[C@H]4O)c(O)cc4c(=O)oc1c2c34 |  | 430 µM | inactive
9 | CC(C)(O)[C@H]1CC=C(C(=O)OC[C@H]2O[C@@H](Oc3c(O)cc(C(=O)O)cc3O)[C@H](O)[C@@H](O)[C@@H]2O)CC1 |  |  | inactive
10 | CC(C)(O)C1CC=C(C(=O)O)CC1 (racemic) |  | > 1090 µM | inactive
11 | CC(C)(O)[C@H]1CC=C(C(=O)OC[C@H]2O[C@@H](OC(=O)[C@H]3CC[C@H](C(C)(C)O)CC3)[C@H](O)[C@@H](O)[C@@H]2O)CC1 |  |  | inactive
12 | O=C[C@H](O)[C@@H](O)[C@H](O)[C@H](O)COC(=O)c1cc(O)c(O)c(O)c1 |  | 9 µM | inactive
13 | O=c1cc(-c2cc(O)c(O)c(O[C@@H]3O[C@H](CO)[C@@H](O)[C@H](O)[C@H]3O)c2)oc2cc(O)cc(O)c12 |  | 430 µM | inactive
14 | O=c1c(O[C@@H]2O[C@H](CO)[C@@H](O)[C@H](O)[C@H]2O[C@@H]2OC[C@@H](O)[C@H](O)[C@H]2O)c(-c2ccc(O)c(O)c2)oc2cc(O)cc(O)c12 |  | 370 µM | inactive
15 | COc1cc([C@@H]2c3cc(O)c(OC)cc3C[C@H](CO)[C@H]2CO[C@@H]2O[C@H](CO)[C@@H](O)[C@H](O)[C@H]2O)ccc1O |  |  | inactive
16 | O=c1c(O[C@@H]2O[C@H](CO)[C@@H](O)[C@H](O)[C@H]2O)c(-c2ccc(O)c(O)c2)oc2cc(O)cc(O)c12 [ISOQUERCETIN] |  | 430 µM | inactive
